Arbovirus inh = blocks arbovirus infection. arbovirus infection cell-based antiviral screen. inhibition, % at 10 µM. 0.37% of 200,000 active; in the data active means inhibition above about 30%
Pf gamet viab = inhibitors of late stage P. falciparum gametocyte viability; inhibition, % at 10.9 µM; P. falciparum stage V gametocytes, ATP luminescence, 24 h; 0.065% of 150,000 active;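 active means inhibition above the mean plus 3 SD of compounds within the control limits, set per campaign, cut at about 38% in these data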;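 further: 0% = DMSO wells and 100% = medium only without gametocytes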
Hep lipid drop = hepatic lipid droplet formation modulation | AML12 mouse hepatocytes, oleate lipid droplets, BODIPY imaging | inhibition, % at 6.5 µM | 0.4% of 240,000 active | AID 1656;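 active means lipid droplet intensity inhibited by at least 50%, with more than 500 cells counted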
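Assay system: AML12 hepatocytes (mouse) / Also added: 100 µM oleic acid challenge / Times: overnight treatment with compound plus oleate / Detection: high-content imaging of BODIPY-stained droplets and DAPI nuclei / Evaluation: % inhibition of lipid droplet signal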
L929 necroptosis = L929 zVAD cell death inhibition; L929 zVAD necroptosis rescue, ATP luminescence, 24 h; with zVAD 60 µM; viability rescue, % at 10 µM; 0.38% of 220,000 active; AID 1377;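 active means activation, scaled between plate controls, above about 75%, limit read from the data; inactive means activation under that limit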;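 further: 0% = zVAD with DMSO and 100% = DMSO alone without zVAD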
TNF death inh = TNF-alpha cell death inhibition in Jurkat FADD-/- cells; Jurkat FADD-/- TNF necroptosis rescue, ATP luminescence, 24 h; 0 = TNF only, 100 = no-TNF cells; activation (protection from cell death), % at 10 µM; 0.068% of 220,000 active;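 active means activation, meaning protection from cell death, of at least 50% relative to plate controls; inactive means activation below 50%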;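 further: necroptosis triggered by 40 ng/mL TNF-alpha added together with compound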
zVAD death conf = confirmed blocker of zVAD induced death in L929 cells. shares compounds with L929 necroptosis. activation (protection from necroptosis), % at 10 µM. L929 zVAD-induced necroptosis rescue, ATP luminescence, 24 h. 16% of 760 active;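 active means mean protection from necroptosis of at least 50% over duplicate tests; inactive means mean protection below 50%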;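 further: 0% = cells with zVAD alone and 100% = vehicle cells without zVAD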
The depositor's hits bear a star; u = inconclusive; x = no result given. The list is not random: actives were taken first. Their share in the collection is about 0.91%.

SMILES | Arbovirus inh | Pf gamet viab | Hep lipid drop | L929 necroptosis | TNF death inh | zVAD death conf
C=CCNC(=S)NNC(=O)c1ccc(=O)n(Cc2ccc(Cl)cc2Cl)c1 | 7 | -2 | -19 | 52 | 0 | x
CCc1nn(CC(=O)NCCc2ccc(S(N)(=O)=O)cc2)c(=O)c2cc3sccc3n12 | x | x | -3 | x | x | x
O=C(NCCc1nccs1)C1CCC(=O)N(Cc2cccc(C(F)(F)F)c2)C1 (configuration not stated) | x | x | -7 | x | x | x
N#Cc1cccc(NCC(=O)Nc2ccc3c(c2)OCCO3)c1 | 9 | -14 | -9 | 77* | 2 | 2
O=C(COC(=O)c1ccc(-c2nnc(-c3ccccc3)o2)cc1)c1ccccc1 | 0 | x | 10 | 78* | 0 | 0
COc1ccccc1C(=O)n1nc(-c2cccnc2)nc1NCc1ccccc1 | -8 | 10 | 1 | 77* | 1 | 16
Cc1ccc(C(=O)NCC#N)cc1 | 15 | 15 | 6 | 0 | 0 | x
CCCN(CCC)CCCNC(=O)C1CCC(CNS(=O)(=O)c2cccc3nsnc23)CC1 (configuration not stated) | x | x | 23 | x | x | x
CC(=O)c1ccc2noc(-c3ccccc3)c2c1 | -7 | -1 | 5 | 76* | 1 | 2
O=C(C1COc2ccccc2O1)N1CCCC1 (configuration not stated) | 1 | 4 | -11 | -1 | 2 | x
CCN1CCN(c2cc(C)c3cc(NC(=O)CCC(=O)Nc4ccc(OC)c(OC)c4)ccc3n2)CC1 | x | x | -7 | x | x | x
O=C(NCCc1nc2ccccc2[nH]1)c1ccco1 | 0 | x | x | 1 | 1 | x
NS(=O)(=O)c1ccc(N/C=C/C(=O)c2ccc(Br)cc2)cc1 | 11 | 17 | -6 | 76* | -1 | 16
CCN1CCN(Cc2ccc(NC(=O)c3ccc(C)c(NC(=O)c4nccnc4N)c3)cc2C(F)(F)F)CC1 | x | -1 | 22 | 80* | 21 | 79*
O=C(Nc1ccccc1Cc1ccccc1)c1oc2ccccc2c1COc1ccccc1 | -12 | -9 | 6 | -1 | 1 | x
Cc1[nH]c(=O)[nH]c(=O)c1S(=O)(=O)Nc1ccc(F)cc1F | x | x | 4 | x | x | x
Cc1ccc(C(=O)Nc2cccc(C(F)(F)F)c2)cc1Nc1cnccn1 | x | x | -4 | 82* | 0 | 70*
O=C(CSc1nnc2n1CCCN2C(=S)Nc1ccc(Cl)cc1)c1ccccc1 | -5 | 3 | -3 | 93* | 96* | 3
CCCCN(C)CCCNC(=O)C1(O)c2ccccc2NC(=O)N1c1ccc(Cl)cc1 (configuration not stated) | x | x | 22 | x | x | x
Cc1ccc(S(=O)(=O)Nc2cccc3ncccc23)s1 | -46 | x | x | 75* | -5 | 47
CCOc1cc(/C=N/NC(=O)c2cc(C3CC3)[nH]n2)ccc1O | -12 | -30 | -23 | 91* | 9 | 7
CC(C)OCCCNC(=S)Nc1ccc(S(N)(=O)=O)cc1 | 8 | 16 | 4 | 75* | 3 | 2
CCOc1cc(/C=C2/SC(=S)NC2=O)ccc1OC(=O)c1ccco1 | 2 | -3 | 10 | 79* | 3 | 2
COc1cc(OC)c(C2=NOC(C(=O)N3CCN(C(=O)c4ccco4)CC3)C2)cc1Cl (configuration not stated) | 0 | 4 | -29 | 83* | 1 | 1
O=C(C1=NNCC1c1ccccc1)C1CO1 (configuration not stated) | 13 | 3 | 4 | 99* | 91* | 90*
SMILES | Arbovirus inh | Pf gamet viab | Hep lipid drop | L929 necroptosis | TNF death inh | zVAD death conf
Cc1cc(NC(=O)c2cccc(Oc3ccccc3)c2)n[nH]1 | -13 | -42 | -16 | 78* | 13 | 5
Cc1cc(C(=O)N/N=C/c2ccc[nH]2)n[nH]1 | 6 | 5 | 1 | 89* | 16 | 27
COc1ccc(-c2csc(NC(=O)CSc3nnc(Nc4ccccc4C)s3)n2)cc1 | -9 | -3 | u | 2 | 2 | x
COc1ccc(-c2cc(=O)c3c(O)c(OC)c(O)cc3o2)cc1 | 16 | x | -3 | 1 | -4 | x
COc1ccc(CNC(=S)N/N=C(\C)c2ccc(OC)cc2)cc1 | x | 5 | -2 | 0 | 0 | x
COc1ccc(NC(=O)c2cccc(N3C(=O)c4ccc(C(=O)Nc5ccc(OC)c(O)c5)cc4C3=O)c2)cc1O | x | x | -13 | x | x | x
Cc1cc(C)c2c(N)c(C(=O)N/N=C/c3cccnc3)sc2n1 | x | -7 | 16 | 79* | -10 | 36
CC(=O)c1sc(NC(=O)c2ccc(C(C)(C)C)cc2)nc1C | -14 | -10 | 9 | 75* | 3 | 1
Cc1ccc(O)c(N=Cc2sc3ccccc3c2Cl)c1 | -13 | 2 | -1 | 0 | 1 | x
NS(=O)(=O)c1cc(C(=O)OCC(=O)Nc2ccc(N3CCCCC3)cc2)ccc1Cl | x | 16 | -2 | -1 | 1 | x
CCN(CCCNC(=O)CNC(=O)c1nn(-c2ccc(OC)c(OC)c2)c(=O)c2ccccc12)c1ccccc1 | x | x | -22 | x | x | x
CC(=O)N(C)c1ccc(NC(=O)Nc2ccc(C)c(C)c2)cc1 | -3 | -14 | 19 | 77* | -2 | 39
CSc1nc2ccc(Nc3nc(N4CCOCC4)nc(N4CCOCC4)n3)cc2s1 | -5 | 12 | -3 | 84* | 1 | 2
CCOc1cc(-c2cc(-c3ccc(C)cc3)nc(N)c2C#N)ccc1O | -12 | -4 | -17 | 0 | -8 | x
CC(C)CCN1C(N(C)C)=NC[C@@H]1C | x | 18 | x | x | x | x
O=c1cc(-c2cccnc2)oc2c1ccc1ccccc12 | x | -12 | -1 | 75* | -11 | 2
CCc1ccc(NC(=O)Nc2ccsc2C(=O)OC)cc1 | x | x | -1 | x | x | x
CCN(CC)CCNC(=O)c1ccc2c(c1NCCO)C(=O)c1ccccc1C2=O | x | -34 | 23 | 23 | -22 | x
Cc1ccc2c(c1)C(=C(C#N)C#N)C(=O)N2CCN1CCOCC1 | x | 5 | -4 | 89* | 1 | 1
Cc1cccn2cc(CCNS(=O)(=O)c3cccc([N+](=O)[O-])c3)nc12 | x | -9 | 11 | 0 | 5 | x
Cc1cccc(OCC(=O)Nc2ccccc2-c2ccccc2)c1 | -8 | x | -10 | 75* | 1 | 1
CCOc1ccc(CCNC(=O)COC(=O)c2cccc(OC)c2O)cc1OCC | 10 | x | 39 | 1 | 2 | x
O=c1cc(C(F)(F)F)oc2c1ccc1ccccc12 | 7 | -4 | -6 | -1 | -2 | x
CCN(CC)CCCNC(=O)c1cc2c(=O)n(C)c3ccccc3c2n1C | 3 | x | x | 77* | 4 | 33
CC(C)(C)c1ccc(-c2nc(C#N)c(NCc3cccnc3)o2)cc1 | -23 | -20 | 1 | 78* | 2 | 10
O=C(NC12CC3CC(CC(C3)C1)C2)c1ccc(-c2ccc(Cl)cc2)o1 | 22 | 9 | 9 | 82* | 4 | 2
Cc1ccc(NC(=O)C(OC(=O)c2ccc(C=O)cc2)c2ccccc2)cc1Cl (configuration not stated) | 0 | x | 0 | 83* | 3 | 19
COc1ccc(S(=O)(=O)N2CCN(Cc3cccc([N+](=O)[O-])c3)CC2)cc1 | x | 1 | x | x | x | x
COc1ccccc1C1=NOC(C(=O)N2CCN(C(=O)c3ccco3)CC2)C1 (configuration not stated) | x | x | -2 | x | x | x

Assay outcomes (PubChem BioAssay)
